Measurements as given in ChEMBL document CHEMBL1148839, “Synthesis of new xanthone analogues and their biological activity test--cytotoxicity, topoisomerase II inhibition, and DNA cross-linking study” (Bioorg Med Chem Lett, 2007).

Experiments:
MCF7 = test: Cytotoxicity against human MCF7 cells after 4 days by MTT assay; format: functional, cell-based; settings: MCF7, 96 h
How it was run: (§1)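 Cells from ATCC seeded at 2-4×10^4 per well, attached overnight in medium with 10% FBS, 37 °C, 5% CO2. On day 1 medium replaced with medium containing graded compound concentrations. On day 4 MTT added (final 0.5 mg/mL), 4 h further incubation, DMSO solubilization, absorbance at 570 nm. IC50 from four-parameter logistic fit; each value average of four experiments.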

MDA-MB-231 = test: Cytotoxicity against human MDA-MB-231 cells after 4 days by MTT assay; format: functional, cell-based; settings: MDA-MB-231, 96 h; how it was run: as §1
LNCaP = test: Cytotoxicity against human LnCap cells after 4 days by MTT assay; format: functional, cell-based; settings: 96 h; how it was run: as §1
HCT-116 = test: Cytotoxicity against human HCT116 cells after 4 days by MTT assay; format: functional, cell-based; settings: HCT-116, 96 h; how it was run: as §1
HeLa = test: Cytotoxicity against human HeLa cells after 4 days by MTT assay; format: functional, cell-based; settings: 96 h; how it was run: as §1
Escherichia coli = test: Effect on pBR322 DNA cross linking activity after 1 hr
How it was run: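 Linearized pBR322 DNA (0.5 µg) incubated with compound at 0, 10, 50, 100, 200 µM for 1 h at room temperature in 10 mM Tris-HCl pH 7.5. Run on 1.2% alkaline agarose gel (40 mM NaOH, 1 mM EDTA running buffer), neutralized, ethidium bromide stained, UV visualized.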

Homo sapiens = species on record: Homo sapiens; test: Inhibition of human topoisomerase 2-mediated DNA relaxation at 100 uM relative to etoposide
How it was run: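 Relaxation assay: supercoiled pBR322 plasmid DNA (0.3 µg) incubated with 0.2 unit human topoisomerase II and compound (20 and 100 µM), 37 °C, 30 min. Etoposide as positive control. Inhibition ratio calculated from gel band densitometry.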

Activity (Escherichia coli) | inhibition (Homo sapiens) | SMILES | IC50 (MCF7) | IC50 (MDA-MB-231) | IC50 (LNCaP) | IC50 (HCT-116) | IC50 (HeLa)
 |  | COc1cccc2c(=O)c3c(O)cc(OCC4CO4)cc3oc12 (configuration not stated) | > 100 µM | > 100 µM | > 100 µM | > 100 µM | > 100 µM
 |  | COc1cccc2c(=O)c3c(O)cc(OCC(O)CCl)cc3oc12 (configuration not stated) | > 100 µM | 81.4 µM | > 100 µM | 31.4 µM | 60.3 µM
 |  | COc1cccc2c(=O)c3c(O)cc(OCC(O)CBr)cc3oc12 (configuration not stated) | 97.8 µM | 99.8 µM | > 100 µM | > 100 µM | > 100 µM
Dose-dependent effect | 100% | O=c1c2ccccc2oc2cc(OCC3CO3)cc(OCC3CO3)c12 (configuration not stated) | 3.2 µM | 12.8 µM | 9 µM | 10.2 µM | 23.3 µM
 |  | COc1cccc2c1C(=O)c1c(O)c3c(c(O)c1C2=O)C[C@@](O)(C(=O)CO)C[C@@H]3O[C@H]1C[C@H](N)[C@H](O)[C@H](C)O1 [DOXORUBICIN] |  | 17.6 µM | 4.6 µM | 7.7 µM | 3.3 µM
 | 57% | O=c1c2ccccc2oc2cc(OCC(O)CBr)cc(O)c12 (configuration not stated) | 53.5 µM | 76.3 µM | 64.4 µM | 16.9 µM | 98.1 µM
 |  | O=c1c2ccccc2oc2cc(OCC(O)CCl)cc(O)c12 (configuration not stated) | > 100 µM | > 100 µM | > 100 µM | > 100 µM | > 100 µM
 |  | O=c1c2ccccc2oc2cc(OCC3CO3)cc(O)c12 (configuration not stated) | 68.4 µM | > 100 µM | 93.1 µM | 80.8 µM | 68.7 µM
